In PubChem BioAssay:
Results filed as inconclusive are left out.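 Rule for the calls, unless noted: active = inhibition over a set limit, the all-compound mean plus 3 SD, in both replicate runs; inconclusive = over that limit in just one replicate run; inactive = at or under that limit in both runs.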

Assays:
[1] = S. cerevisiae growth inhibition in permissive medium (OD615), pilot counter-assay for S. cerevisiae lifespan shortening project, permissive growth control (AID 705;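 active = growth inhibition above 25% in both replicates, a cutoff set 3 SD above the mean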); conditions: OD615, 24 h, at 10 µM, hits give high values
Procedure, shortened: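 assay system = Saccharomyces cerevisiae strain carrying genetically modified DeaD replicative-lifespan system | medium = SC raffinose/galactose permissive medium | dosing = 10 µM single dose, 0.25% DMSO | schedule = 24 h compound exposure at 30 °C after 4 h pre-growth | measured by = OD at 615 nm | read-out basis = growth inhibition from lowered OD615 after 24 h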

[2] = S. cerevisiae growth inhibition in restrictive medium, OD615, pilot screen, restrictive growth control, yeast lifespan reduction project (AID 706;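 active = growth inhibition above a set limit, 3 SD over mean compound inhibition, in both replicates, cut at about 43% in these data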;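 note: modified DeaD lifespan yeast strain shifted to restrictive glucose medium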); conditions: OD615, 48 h, at 10 µM, hits give high values
Procedure, shortened: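 Buffer or medium: CSMM-D glucose medium. Material: genetically modified Saccharomyces cerevisiae, DeaD replicative lifespan assay strain. Times: 48 h compound exposure at 30 °C. Measured by: optical density at 615 nm.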

[3] = doxorubicin toxicity protection in MRP-1 cells – H69AR cells, CellTiter-Glo, duplicate, MRP-1 activator project, pilot screen (AID 807;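 active = viability increase at or above a cutoff of the median across tested compounds plus 3 SD, cut at about 8.5% in these data, passing the limit was not always enough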;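 note: compound pretreatment 18-22 h then 72 h combined with doxorubicin; 0% = doxorubicin alone and 100% = vehicle without doxorubicin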); conditions: H69AR viability with doxorubicin, CellTiter-Glo luminescence; at 10 µM; hits give high values
[4] = viability of HCT116 without oncogenic beta-catenin – human colon tumor cells, pilot screen (AID 823;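 active = cell viability at or below a set limit in both duplicate runs, the limit being the all-compound median minus 4 SD, cut at about 23% in these data, passing the limit was not always enough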;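 note: 0% = wells killed by 20 µM Hyamine and 100% = untreated DMSO cell wells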); conditions: HCT116 beta-catenin knockout viability, CellTiter-Glo, 60 h; at 10 µM; hits give low values
[5] = viability of PTEN-null HCT116 cells – cell-based, HCT116 clonal line, CellTiter-Glo, pilot screen (AID 824;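 active = viability at or below 27.92% in each of two runs, the all-compound median minus 4 SD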;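 note: 0% = 20 µM Hyamine control and 100% = vehicle cell control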); conditions: HCT116 PTEN-deleted viability, 60 h, at 10 µM, hits give low values
[6] = RAM pathway blockade in budding yeast – dse1pr::URA3 reporter, 5-FOA selection, pilot screen (AID 869);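 note: 0% = DMSO wells with no growth and 100% = 10 µM 1-NA-PP1 with full growth; RAM network block rescues cells from 5-FOA so hits raise OD615 growth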; conditions: S. cerevisiae dse1pr::URA3 5-FOA growth, OD615, 2 d; at 10 µM; hits give high values; strain carries analog-sensitive mutant Cbk1 kinase
[7] = RAM signaling pathway blockade in yeast – S. cerevisiae, Pdr1DBD-CYC8 efflux-inhibited sensitized strain, primary screen (AID 1298;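 active = RAM network inhibition above 8.4% in each of two replicates, 3 SD over the compound average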;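 note: 0% = DMSO untreated cells without growth and 100% = 10 µM 1-NA-PP1 full growth; higher means more yeast growth rescued from 5-FOA killing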); conditions: S. cerevisiae cbk1-as DSE1-URA3 strain, 5-FOA growth OD615, 2 d; at 50 µM; hits give high values

CC1CC(C)CN(C(=O)c2cn(C)c3ccc(S(=O)(=O)N(C)C)cc3c2=O)C1 (stereo not drawn)
inactive: growth inhibition [1] -4.13% | growth inhibition [2] 14.5% | viability increase [3] -0.59% | viability [4] 114% | viability [5] 104% | inhibition [6] 2.47% | RAM network inhibition [7] 2.05%

Cc1cc2ccccc2n1CCNC(=O)C(C)(C)C
inactive: growth inhibition [1] 3.07% | growth inhibition [2] 7.19% | viability increase [3] -0.5% | viability [4] 96.6% | viability [5] 103% | inhibition [6] 1.72% | RAM network inhibition [7] -1.8%

COc1cccc(-c2nnc(SCC(=O)N3CC(C)CC(C)C3)o2)c1 (stereo not drawn)
inactive: growth inhibition [1] -6.77% | growth inhibition [2] -0.75% | viability increase [3] -3.25% | viability [4] 98% | viability [5] 90.5% | inhibition [6] 0.535% | RAM network inhibition [7] 0.7%

O=c1oc(-c2cc3ccccc3o2)nc2sc3c(c12)CCCC3
inactive: growth inhibition [1] -10.5% | growth inhibition [2] -6.6% | viability increase [3] 3.77% | viability [4] 74.4% | viability [5] 56.9% | inhibition [6] 2.1% | RAM network inhibition [7] 4.52%

Cc1c(C(=O)NCC2CCCO2)sc2nc(-c3ccccc3)cn12 (stereo not drawn)
inactive: growth inhibition [1] 7.17% | growth inhibition [2] 8.27% | viability increase [3] 0.89% | viability [4] 109% | viability [5] 95.1% | inhibition [6] 0.15% | RAM network inhibition [7] 1.08%

COC(=O)C1=C(C)n2cnnc2NC1c1ccc(Cl)cc1 (stereo not drawn)
inactive: growth inhibition [1] 0.905% | growth inhibition [2] -4.44% | viability increase [3] 0.28% | viability [4] 104% | viability [5] 97.2% | inhibition [6] 1.27% | RAM network inhibition [7] -0.92%

CC1CCCCC1NC(=O)c1nnc(Cc2ccc(Cl)cc2)o1 (stereo not drawn)
inactive: growth inhibition [1] -9.84% | growth inhibition [2] -0.745% | viability increase [3] 3.87% | viability [4] 104% | viability [5] 90.8% | inhibition [6] 1.07% | RAM network inhibition [7] 9.76%

CCCCCOc1ccc(NC(=O)CCCC(=O)O)cc1
inactive: growth inhibition [1] -3.13% | growth inhibition [2] 2.42% | viability increase [3] -0.75% | viability [4] 91.1% | viability [5] 97.8% | inhibition [6] -0.545% | RAM network inhibition [7] 1.02%

Cc1ccccc1NC(=O)NCCN1C(=O)C2C3C=CC(C3)C2C1=O (stereo not drawn)
inactive: growth inhibition [1] -7.87% | growth inhibition [2] 1.59% | viability increase [3] -2.01% | viability [4] 103% | viability [5] 102% | inhibition [6] 0.745% | RAM network inhibition [7] 1.46%

CC1(C)CCCC2=C1CC1C(=O)N(O)C(=O)C1C2 (stereo not drawn)
inactive: growth inhibition [1] -8.79% | growth inhibition [2] -12.1% | viability increase [3] -1.21% | viability [4] 102% | viability [5] 87.8% | inhibition [6] 1.96% | RAM network inhibition [7] 1.62%

Cc1ccc(C)c(N2CCN(C(=O)CCc3nc4ccccc4[nH]3)CC2)c1
inactive: growth inhibition [1] 6.2% | growth inhibition [2] 7.36% | viability increase [3] 1.46% | viability [4] 80.9% | viability [5] 90.4% | inhibition [6] -0.165% | RAM network inhibition [7] -0.77%

CCOc1ccc(N2C(=O)c3ccccc3C2O)cc1 (stereo not drawn)
inactive: growth inhibition [1] 6.33% | growth inhibition [2] 11.8% | viability increase [3] 1.68% | viability [4] 101% | viability [5] 87.5% | inhibition [6] -0.05% | RAM network inhibition [7] 2.58%

Cn1c(=O)c2cc(S(=O)(=O)NC(C(=O)N3CCCCCC3)c3ccccc3)ccc2n(C)c1=O (stereo not drawn)
inactive: growth inhibition [1] -16.6% | growth inhibition [2] -23.3% | viability increase [3] -1.22% | viability [4] 104% | viability [5] 89.1% | inhibition [6] 0.175% | RAM network inhibition [7] 2.61%

CCP(=O)(c1ccccc1)C(C)(C)O (stereo not drawn)
inactive: growth inhibition [1] 6.37% | growth inhibition [2] -8.84% | viability increase [3] -2.44% | viability [4] 104% | viability [5] 93.9% | inhibition [6] 1.48% | RAM network inhibition [7] -0.68%

COc1ccc(CNC(=O)c2onc(C)c2Cl)cc1
inactive: growth inhibition [1] -14.2% | growth inhibition [2] -17.2% | viability increase [3] -1.96% | viability [4] 96% | viability [5] 93.7% | inhibition [6] 2.31% | RAM network inhibition [7] 4.91%

O=C(CCS(=O)NCc1ccccc1)NCc1ccccc1 (stereo not drawn)
inactive: growth inhibition [1] -7.98% | growth inhibition [2] -11.4% | viability increase [3] -2.13% | viability [4] 99.7% | viability [5] 99.9% | inhibition [6] 0.425% | RAM network inhibition [7] 1.51%

Cc1ccc2oc(=O)c3cc(C(=O)NCCN4CCN(C)CC4)sc3c2c1
inactive: growth inhibition [1] -0.32% | growth inhibition [2] -8.46% | viability increase [3] -1.81% | viability [4] 85.5% | viability [5] 83.5% | inhibition [6] 0.16% | RAM network inhibition [7] 0.45%

Cn1c(=O)oc2cc(S(=O)(=O)N3CCCC(C(=O)NCCN4CCOCC4)C3)ccc21 (stereo not drawn)
inactive: growth inhibition [1] -1% | growth inhibition [2] 10.4% | viability increase [3] -0.15% | viability [4] 103% | viability [5] 108% | inhibition [6] 0.68% | RAM network inhibition [7] 4.15%

CCOC(=O)N1CCN(C(=O)c2ccc3c(SCC(=O)O)c4c(nc3c2)CCC4)CC1
inactive: growth inhibition [1] -7.38% | growth inhibition [2] 3.22% | viability increase [3] -1.86% | viability [4] 102% | viability [5] 93% | inhibition [6] 0.9% | RAM network inhibition [7] 2.81%

Cc1nn(C)c(C)c1S(=O)(=O)N(CC(=O)Nc1ccc2c(c1)OCO2)c1ccc(C(C)C)cc1
inactive: growth inhibition [1] -19.5% | growth inhibition [2] -7.85% | viability increase [3] -2.38% | viability [4] 102% | viability [5] 99.4% | inhibition [6] 2.36% | RAM network inhibition [7] 2.62%

COc1ccc(CCNC(=O)CN2CCOc3ccccc32)cc1OC
inactive: growth inhibition [1] -23.7% | growth inhibition [2] 13.9% | viability increase [3] -6.27% | viability [4] 100% | viability [5] 96.8% | inhibition [6] 0.49% | RAM network inhibition [7] 1.27%

C=CCOc1cccc(C2C(C(=O)c3ccco3)=C(O)C(=O)N2CCN2CCOCC2)c1 (stereo not drawn)
inactive: growth inhibition [1] -9.71% | growth inhibition [2] -10.5% | viability increase [3] -2.85% | viability [4] 94.1% | viability [5] 93.2% | inhibition [6] 0.795% | RAM network inhibition [7] -0.11%

O=C(CSc1nccc2ccccc12)N1CCN(c2ccccn2)CC1
inactive: growth inhibition [1] -3.48% | growth inhibition [2] 8.46% | viability increase [3] -2.78% | viability [4] 97.5% | viability [5] 99.8% | inhibition [6] 0.295% | RAM network inhibition [7] -0.26%

Cc1cc(OCC(=O)C(C)(C)C)c2c(C)c(C)c(=O)oc2c1
inactive: growth inhibition [1] -18.8% | growth inhibition [2] -20.7% | viability increase [3] -6.01% | viability [4] 79.9% | viability [5] 73.8% | inhibition [6] 0.31% | RAM network inhibition [7] 6.85%
